From PubChem
Scp-1 inhibitor: Scp-1 phosphatase inhibitors, primary screen, biochemical, colorimetric, uHTS; inhibition, % at 20 µM; 340,000 compounds, 0.88% hits; Carboxy-terminal domain RNA polymerase II polypeptide A small phosphatase 1 (Homo …; Recombinant Scp1, phosphopeptide, malachite green phosphate absorbance;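 active = inhibition above about 50% at 20 µM, limit read from the data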;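 also: plate controls were DMSO wells with enzyme for no effect and wells lacking enzyme for full effect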
Target sequence (Q9GZU7 76-261 limits assumed): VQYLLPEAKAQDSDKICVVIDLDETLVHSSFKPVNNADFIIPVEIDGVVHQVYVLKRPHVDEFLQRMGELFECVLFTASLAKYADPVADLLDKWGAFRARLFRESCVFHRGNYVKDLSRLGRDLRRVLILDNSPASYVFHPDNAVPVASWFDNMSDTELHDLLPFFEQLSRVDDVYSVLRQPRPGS
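Incubation: 45 min enzyme reaction at room temperature / System: truncated SCP-1 phosphatase (76-261aa) / Reagent: Phospho 17-mer peptide substrate / Buffer or medium: Acidic Tris acetate buffer with magnesium and detergent / Signal: absorbance at 630 nm / Doses: one concentration, 20 µM, with 1.0% DMSO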
DNMT1 inh: human DNMT1 methyltransferase inhibitors, primary screen, biochemical, molecular beacon, fluorescence, HinP1I cleavage, uHTS; DNA (cytosine-5)-methyltransferase 1 (Homo sapiens), P26358; inhibition (reported as % activation of signal), % at 10 µM; 360,000 compounds, 0.83% hits; AID 588458, 2011
LMPTP block: LMPTP phosphatase inhibitors, primary screen, biochemical, fluorescence intensity, uHTS; recombinant LMPTP-A, OMFP fluorogenic substrate; inhibition, % at 20 µM; 360,000 compounds, 0.22% hits; Low molecular weight phosphotyrosine protein phosphatase (Homo sapiens), P24666;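 active = compounds that cut the enzyme signal by at least half of the control window in the single-dose screen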;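 also: plate controls were DMSO wells with enzyme plus substrate for no effect and substrate without enzyme for full effect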
Target sequence (P24666 whole entry, looked up): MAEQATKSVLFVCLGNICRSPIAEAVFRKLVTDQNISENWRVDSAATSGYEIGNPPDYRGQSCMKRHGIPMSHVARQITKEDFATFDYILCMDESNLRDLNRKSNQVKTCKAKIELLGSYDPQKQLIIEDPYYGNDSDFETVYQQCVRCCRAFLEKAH
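Buffer or medium: Bis-Tris pH 6.0, DTT, detergent; Assay system: LMPTP-A enzyme; Quantity: 0.625 nM enzyme; Detection: endpoint fluorescence intensity; Times: 50 min dark incubation at room temperature; Controls: substrate-only low control, DMSO enzyme-plus-substrate high control; Doses: single 20 µM dose; Read-out: percent inhibition versus substrate-only and uninhibited controls; Reagent: 400 µM OMFP.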
CSN inh: inhibitors of CSN-mediated cullin deneddylation, primary screen, biochemical, fluorescence polarization, uHTS; Purified CSN, SCF-Nedd8-OG deneddylation; inhibition, % at 12.5 µM; 360,000 compounds, 0.38% hits;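 active = pattern-corrected inhibition above about 35%, with an unprinted fluorescence ratio check between 0.5 and 1.5, limit read from the data, passing the limit was not always enough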;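 also: 0% = enzyme with substrate and 100% = substrate without enzyme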
Target sequence (Q92905 whole entry, looked up, one chain of several): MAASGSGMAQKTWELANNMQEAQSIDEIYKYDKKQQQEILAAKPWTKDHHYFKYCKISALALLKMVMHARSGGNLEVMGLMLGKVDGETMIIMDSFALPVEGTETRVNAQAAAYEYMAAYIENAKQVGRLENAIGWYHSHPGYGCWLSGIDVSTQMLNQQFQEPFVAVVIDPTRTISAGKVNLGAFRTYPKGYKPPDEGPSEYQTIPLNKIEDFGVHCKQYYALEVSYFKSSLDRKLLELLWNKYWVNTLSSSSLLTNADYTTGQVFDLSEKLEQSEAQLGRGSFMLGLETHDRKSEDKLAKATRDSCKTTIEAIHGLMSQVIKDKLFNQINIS
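Test system: purified human Csn5 enzyme expressed in HEK293T cells. Amount: 0.24 nM enzyme. Reagent: SCFSkp2-Nedd8OG substrate at 10 nM final. Schedule: 90 min incubation of compound, enzyme and substrate at room temperature. Detection: fluorescence polarization. Read-out: % inhibition of substrate cleavage by Csn5.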
SUMO1 PPI mod: modulators of SUMO1 protein-protein interactions, primary screen, biochemical, uHTS; 360,000 compounds, 0.33% hits; SUMO1 binding to a labelled peptide, TR-FRET, 1 h; AID 602429, 2012; inhibition, % at 20 µM; in the data active = inhibition above about 37%
STEP inh: STEP phosphatase inhibitors, primary screen, biochemical, fluorescence intensity, uHTS | Tyrosine-protein phosphatase non-receptor type 5 (Homo sapiens), P54829 | recombinant STEP, OMFP fluorogenic substrate | inhibition, % at 20 µM | 360,000 compounds, 0.25% hits | AID 588621, 2011;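 active = inhibition at 20 µM, scaled per plate between control wells, above about 37%, limit read from the data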;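 also: 0% = DMSO with enzyme and substrate and 100% = substrate only without enzyme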
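Assay system: isolated STEP enzyme. Buffer or medium: pH 6.0 Bis-Tris with DTT and Tween 20. Also added: fluorogenic phosphatase substrate OMFP at 25 µM final. Dosing: 20 µM, 1% DMSO. Timing: 20 min reaction, room temperature, in the dark. Measured by: fluorescence intensity, excitation 480 nm, emission 540 nm. Evaluation: normalized % inhibition.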
DNMT1 interf DR: spectral interference with molecular beacon fluorescence, dose response, artefact control for DNMT1 inhibitor project, biochemical, fluorescent molecular beacon; spectral interference counter-screen; shares compounds with DNMT1 inh; 200 tested, under 10 active; IC50, µM; AID 602382, 2012; call rule not given here
DNMT1 inh conf: DNMT1 methyltransferase inhibitor retest, confirmation, biochemical, molecular beacon, fluorescence, single concentration; 2,300 compounds, 8% hits; inhibition, % at 10 µM; DNMT1 molecular beacon HinP1I cleavage; shares compounds with DNMT1 inh;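 active = average inhibition of at least 30% in the single-concentration confirmation test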
Beacon interf: beacon fluorescence artifact counter-screen. shares compounds with DNMT1 inh. DNMT1 molecular beacon spectral interference counterscreen, fluorescence 485/520. activation (fluorescence interference), % at 10 µM. 2,300 compounds, 1% hits. AID 602387;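 active = activation of at least 30% at 10 µM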;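 also: DNMT1 catalytic domain with a HinP1I cleavage step and a FAM/dabcyl DNA beacon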
CSN deneddyl val: Csn5 deneddylation inhibitors, confirmation, biochemical, fluorescence polarization, single concentration, SCF-Nedd8OG substrate; shares compounds with CSN inh; Csn5 deneddylation of SCF-Nedd8OG, 90 min; inhibition, % at 16.6 µM; 540 compounds, 62% hits; AID 720654, 2013;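 also: 0% = DMSO with enzyme and 100% = no enzyme wells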
MMP2 cntr CSN: MMP-2 protease inhibition counter-screen, confirmation, counter-screen for CSN deneddylation inhibitor project, biochemical, fluorescence, single concentration | shares compounds with CSN inh | recombinant MMP-2, FRET substrate fluorescence, 60 min | inhibition, % at 16.6 µM | 540 compounds, 33% hits | AID 720655, 2013;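 active = corrected plate-normalized z-score of 5 or more, or -5 or less, or inhibition of 15% or more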;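 also: plate controls were DMSO wells with enzyme for no effect and buffer wells lacking MMP-2 for full effect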
Thrombin counter: blocks bovine thrombin in a CSN deneddylation counter-screen. shares compounds with CSN inh. bovine thrombin cleavage of Ub4-pepOG, fluorescence polarization. inhibition, % at 16.6 µM. 540 compounds, 49% hits. AID 720656;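 active = inhibition at or above a set limit, with a fluorescence interference ratio between 0.5 and a set maximum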
An asterisk follows results filed as active; . = no result shown. An excerpt weighted towards active compounds, which were near 1.9% of everything screened. Rule as the data show it, unless noted: active = inhibition above about 50%; inactive = the rest.

SMILES	Scp-1 inhibitor	DNMT1 inh	LMPTP block	CSN inh	SUMO1 PPI mod	STEP inh	DNMT1 inh conf	Beacon interf	others
COc1cccc(N2C(=O)/C(=C/c3ccc(C)o3)C(=O)NC2=S)c1	39	62*	1	37*	20	4	0	2	CSN deneddyl val=88*;MMP2 cntr CSN=32*;Thrombin counter=26*
CCOC(=O)c1c(-n2c(C)cc(/C=C3/C(=O)NC(=O)N(CC)C3=O)c2C)sc2c1CCCC2	0	15	3	8	13	1	.	.
CCN1C(=O)C(=C2C=C(C)N(Cc3ccco3)C(C)=C2)C(=O)N(CC)C1=S	-15	-2	1	2	2	1	.	.
CCCCOCCCn1c(N)c(C(=O)OCCOC)c2nc3ccccc3nc21	4	52*	3	4	40*	1	1	0
CCCCn1c(N)c(C(=O)OCCOC)c2nc3ccccc3nc21	2	-13	-1	-1	-3	-2	.	.
COc1ccc(C=C2C(=O)NC(=S)NC2=O)cc1OC	10	0	-2	-1	-3	0	.	.
CCOC(=O)c1c(-n2c(C)cc(C=C3C(=O)NC(=S)NC3=O)c2C)sc2c1CCCC2	9	100*	2	49*	28	3	29	-8	DNMT1 interf DR=>99;CSN deneddyl val=83*;MMP2 cntr CSN=31*;Thrombin counter=12
CC(C)C1(C)N=C(c2ncccc2C(=O)O)NC1=O (stereo unspecified)	-11	94*	-2	-3	-2	-1	2	3
C#C[C@]1(O)[C@H](O)CC2C3CC[C@H]4C[C@@H](O)CC[C@]4(C)C3CC[C@@]21C (stereo partly specified)	.	67*	3	-3	3	-2	4	4
O=C(O)C1C2c3ccccc3C(O)C1(C(=O)O)c1ccccc12 (stereo unspecified)	-8	1	-1	-1	3	-3	.	.
CN(C)c1ccc(/C=C2/C(=O)NC(=O)N(Cc3ccco3)C2=O)cc1	33	94*	2	30	8	5	11	6
CN1CCN(C(=O)COc2ccc(S(=O)(=O)N(C)Cc3ccccc3)cc2)CC1	-5	55*	-1	-3	-3	0	4	9
Cc1cc(C)cc(N2C(=O)NC(=O)/C(=C\c3cccn3-c3ccc(Cl)cc3)C2=O)c1	-10	17	-1	-1	7	1	.	.
O=C1NC(=S)NC(=O)C1=Cc1cccn1-c1ccc(O)cc1	56*	84*	32	52	11	3	65*	-4	DNMT1 interf DR=>99
CC(C)COC(=O)c1ccccc1C(=O)OCC(C)C	-10	-3	2	4	3	1	.	.
CC(C)N1C(=O)/C(=C/C=C/c2ccco2)C(=O)N(Cc2ccco2)C1=O	70*	109*	5	79*	8	2	27	0	DNMT1 interf DR=>99;CSN deneddyl val=25;MMP2 cntr CSN=12;Thrombin counter=27*
Cc1cc(/C=C2\C(=O)NC(=O)N(c3cccc(F)c3)C2=O)c(C)n1-c1cc(C(=O)O)cc(C(=O)O)c1	39	75*	0	13	26	9	10	4
CC=C(CC)C1(CC)C(=O)NC(=S)NC1=O	2	2	0	2	-2	2	.	.
CC(C)c1ccc(N2C(=O)NC(=O)/C(=C\C=C\c3ccco3)C2=O)cc1	5	.	.	.	.	.	.	.
COc1cccc2c1N=C1CCCC3CN(C(C)=O)CCC123 (stereo unspecified)	-8	-4	-1	-3	6	1	.	.
C/C(=C/CCC(C)[C@H]1CC[C@@]2(C)C3=C(CC[C@]12C)[C@@]1(C)CCC(=O)C(C)(C)[C@@H]1CC3)C(=O)O (stereo partly specified)	-8	60*	3	17	41*	0	23	-9	DNMT1 interf DR=>99
COC(=O)C1=C(c2cccc(C#N)c2)C[C@@H]2CC[C@H]1N2C(=O)NC1Cc2ccccc2C1	12	1	-2	0	-6	-2	.	.
O=C1C=CC(=O)C2C1C1(Cl)C(Cl)=C(Cl)C2(Cl)C1(Cl)Cl (stereo unspecified)	-16	-37	1	3	8	-3	.	.
O=C1NC(=O)N(Cc2ccccc2)C(=O)/C1=C/C=C/c1ccco1	-11	90*	2	121*	19	1	2	1	CSN deneddyl val=71*;MMP2 cntr CSN=3;Thrombin counter=22*
O=C1NC(=S)N(c2ccccc2)C(=O)/C1=C/c1ccco1	93*	93*	7	53*	54*	40	82*	-11	DNMT1 interf DR=>99;MMP2 cntr CSN=46*;Thrombin counter=39
CCN1C(=O)C(=C/C=C/c2ccco2)C(=O)N(CC)C1=S	55*	101*	6	162	19	-6	12	-3
CN1C(=O)/C(=C/c2cccn2-c2ccc3ccccc3c2)C(=O)NC1=S	-4	81*	6	6	15	6	4	-4
